IMP-1 inhibitor: inhibitors of Pseudomonas aeruginosa IMP-1 metallo-beta-lactamase; AID 1556; actives 0.45% (n = 290,000); inhibition, % at 5.6 µM; purified IMP-1, nitrocefin hydrolysis, epi-absorbance fluorescence;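 active = inhibition above the mean plus 3 SD of all compounds in the same screening run, cut at about 4.5% in these data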;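 note: 0% = IMP-1 with DMSO and 100% = DMSO wells lacking enzyme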
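System: purified recombinant IMP-1 beta-lactamase. Medium: Zinc- and detergent-supplemented HEPES buffer, pH 7.1. Compound: one 5.6 µM dose […]. Schedule: 15 min preincubation plus 25 min reaction at 25 °C. Technique: Epi-absorbance fluorescence, 480 nm excitation, 530 nm emission.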
VIM-2 inhibitor: inhibitors of Pseudomonas aeruginosa VIM-2 metallo-beta-lactamase | purified VIM-2, nitrocefin hydrolysis, epi-absorbance fluorescence | inhibition, % at 5.6 µM | actives 0.89% (n = 290,000) | AID 1527;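 active = inhibition above the mean of all tested compounds plus 3 SD, cutoff set per screening run, cut at about 7.5% in these data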;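 note: red hydrolysis product quenches plate fluorescence so inhibitors raise well fluorescence; 0% = enzyme with DMSO and 100% = DMSO without enzyme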
PKA-R1A act: activates the PKA-R1A holoenzyme complex | actives 0.083% (n = 340,000) | activation, % at 11.4 µM | PKA-R1A dissociation, Cy5-IP20 fluorescence polarization; scaled: DMSO 0%, 113 µM cGMP 100%;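 active = percent activation above the mean of all tested compounds plus 3 SD, cut at about 19% in these data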;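 note: higher means more PKAc released from R1A so a rise in polarization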
MsrA inhibitor: inhibits bovine methionine sulfoxide reductase A; actives 0.75% (n = 360,000); purified bovine MsrA, absorbance read-out; inhibition, % at 15.5 µM;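 note: 0% = vehicle wells with enzyme and 100% = reference inhibitor wells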
PKA-R2B act: activators of human PKA-R2B complex. AID 504700. actives 0.079% (n = 340,000). PKA-R2B holoenzyme dissociation, Cy5-IP20 fluorescence polarization; R2B truncated from residue 108, S112A mutant; 0% DMSO only, 100% 113 µM cGMP. activation, % at 11.4 µM;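 active = activation above a cutoff set at the mean over all compounds plus 3 SD, cut at about 18% in these data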;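 note: higher means more holoenzyme dissociation and a rise in polarization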
Target sequence (P31323 whole entry, looked up, other chains not shown, the tested form may be a part): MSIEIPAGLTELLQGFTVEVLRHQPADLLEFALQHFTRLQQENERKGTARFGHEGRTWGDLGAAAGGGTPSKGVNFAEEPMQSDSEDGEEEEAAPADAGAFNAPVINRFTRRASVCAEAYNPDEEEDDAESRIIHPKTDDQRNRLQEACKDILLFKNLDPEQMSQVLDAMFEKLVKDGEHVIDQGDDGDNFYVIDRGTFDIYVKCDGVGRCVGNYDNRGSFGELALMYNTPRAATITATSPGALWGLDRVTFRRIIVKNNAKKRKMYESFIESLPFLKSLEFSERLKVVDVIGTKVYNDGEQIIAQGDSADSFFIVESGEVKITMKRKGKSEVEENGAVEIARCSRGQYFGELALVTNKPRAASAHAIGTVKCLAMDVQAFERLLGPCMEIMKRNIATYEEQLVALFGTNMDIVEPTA
bovine MsrA act: activators of bovine methionine sulfoxide reductase A; actives 0.3% (n = 360,000); activation, % at 10.6 µM; purified bovine MsrA, absorbance read-out; in the data active = activation above about 7.5%;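 note: 0% = vehicle and 100% = reference activator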
MsrA inh confirm: bovine MsrA inhibition, confirmed | shares compounds with MsrA inhibitor | purified bovine MsrA, absorbance read-out | inhibition, % at 15.5 µM | actives 41% (n = 2,300) | AID 651822;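 note: coupled to thioredoxin reductase with NADPH and selenocystamine and DMSO as substrate; 0% = vehicle only and 100% = full effect of reference inhibitor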
Starred values were filed as active, the others as inactive; nt = no result shown. In the library only some 2.1% were active in any assay of this set; here they are far more common. Cut-off read from the data, not from the text of the source, unless noted: active = inhibition above about 4.5%; inactive = the rest.

SMILES	IMP-1 inhibitor	VIM-2 inhibitor	PKA-R1A act	MsrA inhibitor	PKA-R2B act	bovine MsrA act	MsrA inh confirm
O=C(NN=Cc1ccc(N(CCCl)CCCl)cc1)C(=O)c1c[nH]c2ccccc12	nt	nt	-3	6.0*	-6	-8	2
COC(=O)C1=C(c2ccc3ccccc3c2)C[C@@H]2CC[C@H]1N2C(=O)N1CCC(C)CC1	nt	nt	0	nt	-1	0	nt
COc1ccc(Cn2c(O)c(/C=N/NC(=O)c3ccccc3O)c(=O)[nH]c2=O)cc1	-3	-3	-3	6.2*	-10	-4	5.4*
CCN(CC)c1ccc(N=Cc2c(O)n(-c3ccccc3C)c(=O)[nH]c2=O)cc1	1	-3	-17	0	-14	0	nt
O=c1[nH]c(=S)n(Cc2ccc(F)cc2)c(O)c1C=NCC1CCCO1 (stereo not drawn)	-4	-3	1	5.7*	-9	-4	3
O=c1ccc2cc(O[C@@H]3O[C@H](CO)[C@@H](O)[C@H](O)[C@H]3O)c(O)cc2o1	nt	nt	-10	4	1	-2	nt
Cc1cc(C)c(S(=O)(=O)N2Cc3ccccc3-n3nncc3C2)c(C)c1	nt	nt	-5	-1	-4	0	nt
COC(=O)C1=C(N)Oc2c(c(=O)oc3ccccc23)C1c1cccnc1 (stereo not drawn)	-2	0	-2	0	3	0	nt
O=c1[nH]c(=S)n(C2CC2)c(O)c1C=Nc1cccc(C(F)(F)F)c1	0	-3	6	1	-4	-2	nt
COc1ccc(CC(=O)C2C(=O)N(C)c3ccccc32)cc1OC (stereo not drawn)	nt	nt	-2	4.9*	-4	-10	2
O=C(N/N=C/c1c(O)n(CCc2ccccc2)c(=O)[nH]c1=O)c1ccccc1O	-5	-4	1	4.9*	13	-6	4
O=c1[nH]c(=S)n(Cc2ccc(F)cc2)c(O)c1C=NCc1cccnc1	-2	-4	6	4.8*	-12	-8	4
CN/C=C(/Cl)P(=O)(OC(C)C)OC(C)C	nt	nt	1	0	-2	-4	nt
COc1cc(/C=C/[N+](=O)[O-])ccc1O	-3	-2	1	5.5*	-6	-8	4.7*
CNC(=O)Oc1ccccc1OC(C)C	nt	nt	6	1	-2	-1	nt
CC=C(C)C1(CCC)C(=O)NC(=S)NC1=O	nt	nt	3	-1	-5	2	nt
CC(C)(C)c1cc([N+](=O)[O-])cc(C(C)(C)C)c1O	-2	0	nt	22*	nt	nt	18*
CC(Cc1ccccc1)N(C)CC1C(=O)C2CCC1C2 (stereo not drawn)	nt	nt	-12	-1	-3	-1	nt
CC12CC(O)C3C(CCC4=CC(=O)CCC43C)C1CCC2=O (stereo not drawn)	nt	nt	6	1	-3	-2	nt
C=CP(=O)(O)c1ccccc1	-3	-2	-1	-1	1	-11	nt
O=c1[nH]c(=S)n(C2CC2)c(O)c1C=NCC1CCCO1 (stereo not drawn)	-2	0	-13	6.2*	0	-7	3
COc1ccc(CC(=O)N2CCN(C)CC2)cc1OC	-4	-6	-5	0	-8	0	nt
O=C(/C=C/C=C/c1ccccc1)CC1(O)C(=O)Nc2ccccc21 (stereo not drawn)	-4	-2	-14	7.2*	-13	-4	5.6*
COc1ccc(NC(=S)N2Cc3ccccc3-n3nncc3C2)c(OC)c1	nt	nt	-2	0	2	-3	nt
O=C(NN=Cc1ccc(N(CCCl)CCCl)cc1)c1cc(=O)[nH]c(=O)[nH]1	nt	nt	-1	4	-10	1	nt
CC(C)n1c(O)c(C=NCc2ccccc2)c(=O)[nH]c1=S	-3	-1	2	5.2*	-1	-5	2
CC1=CC2OC3CC4OC(=O)C=CC=CC(=O)OCCC(C)C(O)C(=O)OCC2(CC1O)C4(C)C31CO1 (stereo not drawn)	nt	nt	-1	nt	1	-1	nt
COc1ccc(CN2Cc3cnnn3-c3ccccc3C2C)cc1 (stereo not drawn)	nt	nt	-7	0	-3	-3	nt
